GRK2 inh – inhibitors of human GRK2 displacing RNA aptamer. inhibition of aptamer binding, % at 10 µM. P25098. bead flow cytometry, FAM-aptamer displacement from GRK2. actives 0.59% (n = 330,000);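 active = inhibition of aptamer binding above 40%, roughly 3 SD of noise, on plates passing a quality check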;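 note: median bead fluorescence of bound FAM aptamer so fluorescent compounds give negative values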
SUMO1 PPI mod – alters human SUMO1 binding to SIM partners. SUMO1 binding to a labelled peptide, TR-FRET, 1 h. P63165. actives 0.33% (n = 360,000). AID 602429. inhibition, % at 20 µM; in the data active = inhibition above about 37%
Target sequence (P63165 whole entry, looked up): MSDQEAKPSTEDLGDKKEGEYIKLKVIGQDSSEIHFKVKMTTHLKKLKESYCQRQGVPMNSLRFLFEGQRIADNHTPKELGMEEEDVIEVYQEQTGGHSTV
STEP inh – STEP (human) phosphatase inhibition. P54829. recombinant STEP, OMFP fluorogenic substrate, fluorescence. inhibition, % at 20 µM. actives 0.25% (n = 360,000);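 active = inhibition at 20 µM, scaled per plate between control wells, above about 37%, limit read from the data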;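 note: 0% = DMSO with enzyme and substrate and 100% = substrate only without enzyme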
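System: STEP (striatal-enriched tyrosine phosphatase) enzyme, cell-free; medium: Bis-Tris pH 6.0 buffer with DTT, detergent; dosing: 20 µM, 1% DMSO; times: reaction 20 min, ambient temperature; detection: fluorescence, 480/540 nm; read-out basis: normalized % inhibition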
DNMT1 inh – DNMT1 (human) enzyme inhibition | P26358 | DNMT1 molecular beacon, Hinp1I cleavage, fluorescence | inhibition (reported as % activation of signal), % at 10 µM | actives 0.83% (n = 360,000); in the data active = inhibition above about 50%
LMPTP block – blocks human LMPTP phosphatase. recombinant LMPTP-A, OMFP fluorogenic substrate, fluorescence intensity. P24666. inhibition, % at 20 µM. actives 0.22% (n = 360,000);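 active = compounds that cut the enzyme signal by at least half of the control window in the single-dose screen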;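 note: plate controls were DMSO wells with enzyme plus substrate for no effect and substrate without enzyme for full effect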
Target sequence (P24666 whole entry, looked up): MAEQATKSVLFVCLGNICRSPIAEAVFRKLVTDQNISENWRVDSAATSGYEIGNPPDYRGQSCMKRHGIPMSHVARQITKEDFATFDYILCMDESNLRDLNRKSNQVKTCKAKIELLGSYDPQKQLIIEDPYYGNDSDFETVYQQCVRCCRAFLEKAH
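Test system – LMPTP-A phosphatase enzyme · Quantity – 0.625 nM LMPTP-A final · Reagent – OMFP substrate, 400 µM final · Dosing – one test concentration per compound, 20 µM, with 3% DMSO overall · Timing – 50 min enzyme reaction at room temperature, protected from light · Detection – fluorescence intensity · Controls – substrate-only low control, DMSO enzyme-plus-substrate high control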
Scp-1 inhibitor – blocks human Scp-1 phosphatase activity; Recombinant Scp1, phosphopeptide, malachite green phosphate absorbance; inhibition, % at 20 µM; actives 0.88% (n = 340,000); AID 493091;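 active = inhibition above about 50% at 20 µM, limit read from the data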;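 note: plate controls were DMSO wells with enzyme for no effect and wells lacking enzyme for full effect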
Target sequence (Q9GZU7 76-261 limits assumed): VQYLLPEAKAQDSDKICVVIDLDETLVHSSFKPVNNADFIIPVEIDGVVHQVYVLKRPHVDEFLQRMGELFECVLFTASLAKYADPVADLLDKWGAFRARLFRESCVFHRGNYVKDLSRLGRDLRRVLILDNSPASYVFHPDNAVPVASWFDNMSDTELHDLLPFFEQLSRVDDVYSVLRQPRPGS
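Test system: SCP-1 phosphatase catalytic domain, residues 76-261; measured by: colorimetric phosphate reagent with accelerator and stabiliser, absorbance at 630 nm; timing: enzyme reaction 45 min at room temperature, colour 5 min, stabilisation 30 min; also added: Phosphorylated 17-residue peptide substrate; compound dosing: one concentration, 20 µM, with 1.0% DMSO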
Beacon interf DR – beacon fluorescence artifact, dose response counter-screen. shares compounds with DNMT1 inh. molecular beacon fluorescence, spectral interference counter-screen. IC50, µM. 200 tested, under 10 active; call rule not given here
DNMT1 confirm – confirmation of human DNMT1 inhibitors. shares compounds with DNMT1 inh. actives 8% (n = 2,300). inhibition, % at 10 µM. DNMT1 molecular beacon HinP1I cleavage, fluorescence;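 active = average inhibition of at least 30% in the single-concentration confirmation test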
Beacon interf – beacon fluorescence artifact counter-screen | shares compounds with DNMT1 inh | actives 1% (n = 2,300) | AID 602387 | DNMT1 molecular beacon spectral interference counterscreen, fluorescence 485/520 | activation (fluorescence interference), % at 10 µM;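 active = activation of at least 30% at 10 µM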;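 note: DNMT1 catalytic domain with a HinP1I cleavage step and a FAM/dabcyl DNA beacon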
Starred values were filed as active, the others as inactive. Sampled rows, rich in hits. Any-hit rate of the full collection: about 2.2%.

Screening CC(C)(C)C(=O)Nc1nnc(CC(=O)NCc2ccccc2)s1 returned GRK2 inh 0, SUMO1 PPI mod -2, STEP inh 10, DNMT1 inh 61*, LMPTP block 0, Scp-1 inhibitor -3, DNMT1 confirm 7 and Beacon interf 4.
Screening Cc1cc(SCc2ccc([N+](=O)[O-])cc2)nc(=O)[nH]1 returned GRK2 inh 19, SUMO1 PPI mod -17, STEP inh 2, DNMT1 inh 52*, LMPTP block 8, Scp-1 inhibitor 30, DNMT1 confirm 2 and Beacon interf -1.
Screening Cc1cc(NC(=O)c2cc(-c3ccccn3)nc3c(Cl)cccc23)no1 returned GRK2 inh 4, SUMO1 PPI mod 2, STEP inh 1, DNMT1 inh 58*, LMPTP block 4, Scp-1 inhibitor 45, DNMT1 confirm 0 and Beacon interf 0.
`Cc1ccccc1CC(=O)NCCN1CCCCC1` gave GRK2 inh 4, SUMO1 PPI mod -2, STEP inh -2, DNMT1 inh 80*, LMPTP block -2, Scp-1 inhibitor 23, DNMT1 confirm 0 and Beacon interf 3.
`COc1ccc(C#Cc2cccc(-c3nc(C(=O)N4CCN(C)CC4)cc4c3[C@H](CCO)N(S(=O)C(C)(C)C)C4)c2)cc1OC` (stereo partly drawn) gave SUMO1 PPI mod 3, STEP inh 1, DNMT1 inh -5 and LMPTP block -2.
O=C(OCCc1cc2ccccc2c(=O)o1)c1ccc2c(c1)OCO2 was read as GRK2 inh 0, SUMO1 PPI mod 8, STEP inh 1, DNMT1 inh 71*, LMPTP block 17, Scp-1 inhibitor -4, DNMT1 confirm 1 and Beacon interf 1.
Screening COc1ccc(S(=O)(=O)N2CCOC2CNC(=O)C(=O)NCc2ccc3c(c2)OCO3)cc1OC (stereo not drawn) returned GRK2 inh 0, SUMO1 PPI mod 0, STEP inh 1, DNMT1 inh -3, LMPTP block 1 and Scp-1 inhibitor -5.
`C[C@@H]1CN([C@H](C)CO)C(=O)c2cc(-c3ccccc3)cnc2O[C@@H]1CN(C)C(=O)C1CCOCC1` gave SUMO1 PPI mod 3, STEP inh 0, DNMT1 inh 6 and LMPTP block -2.
Screening Cc1ccc(NC(=O)CSCc2ccco2)cc1 returned GRK2 inh 1, SUMO1 PPI mod 0, STEP inh 2, DNMT1 inh 4, LMPTP block -2 and Scp-1 inhibitor -4.
Screening COc1ccc(NC(=O)CCS(=O)(=O)c2cccc3nonc23)cc1 returned GRK2 inh 1, SUMO1 PPI mod -33, STEP inh -2, DNMT1 inh 0, LMPTP block -2 and Scp-1 inhibitor -1.
COc1cc2c(=O)[nH]c3cc([N+](=O)[O-])ccc3c2cc1[N+](=O)[O-] was read as SUMO1 PPI mod 99*, STEP inh 3, DNMT1 inh 76*, LMPTP block 38, DNMT1 confirm -3 and Beacon interf -5.
Screening Cc1cc(C)cc(NC(=S)/C(=C(\[O-])c2ccc(Cl)s2)[n+]2cccc(C)c2)c1 returned GRK2 inh 2, SUMO1 PPI mod -10, STEP inh 2, DNMT1 inh -10, LMPTP block 0 and Scp-1 inhibitor 4.
For Cc1ccc2nc(Nc3ccc4[nH]c(=O)[nH]c4c3)c(-n3nc(C)cc3C)nc2c1 the results were GRK2 inh 1, SUMO1 PPI mod -4, STEP inh 1, DNMT1 inh 51*, LMPTP block 4, Scp-1 inhibitor -1, DNMT1 confirm 3 and Beacon interf 2.
`COc1cc2c(cc1NC(=O)Nc1ccc(F)cc1)oc1ccccc12` gave GRK2 inh 1, SUMO1 PPI mod -1, STEP inh -3, DNMT1 inh 83*, LMPTP block 2, Scp-1 inhibitor -12, DNMT1 confirm 3 and Beacon interf 6.
O=C(N=Nc1c(O)n(Cc2ccccc2)c2ccccc12)c1cc2ccccc2cc1O was read as GRK2 inh 0, SUMO1 PPI mod -6, STEP inh 3, DNMT1 inh 82*, LMPTP block 12, Scp-1 inhibitor 37, DNMT1 confirm 2 and Beacon interf -8.
`CCc1ccc(NC(=O)Cn2cnc3c(=O)n(C)c(=O)n(C)c32)cc1` gave GRK2 inh 1, SUMO1 PPI mod 3, STEP inh 0, DNMT1 inh -1, LMPTP block -1 and Scp-1 inhibitor 28.
For COc1cc(C(=O)NNC(=O)c2ccco2)cc(OC)c1OC the results were GRK2 inh 3, SUMO1 PPI mod -5, STEP inh -2, DNMT1 inh 1, LMPTP block -1 and Scp-1 inhibitor 8.
CCn1cc(S(=O)(=O)NCCc2ccc(OC)c(OC)c2)cn1 was read as GRK2 inh 0, SUMO1 PPI mod -2, STEP inh 0, DNMT1 inh 83*, LMPTP block 1, Scp-1 inhibitor 1, DNMT1 confirm 3 and Beacon interf 0.
For O=C1c2sccc2-c2cccc3cccc1c23 the results were SUMO1 PPI mod -25, STEP inh 0, DNMT1 inh 66*, LMPTP block 2, Beacon interf DR >99, DNMT1 confirm 65* and Beacon interf 3.
`N#Cc1ccc(-c2ccccc2)nc1SCC(=O)c1cc2ccccc2oc1=O` gave GRK2 inh 0, SUMO1 PPI mod -1, STEP inh 2, DNMT1 inh 70*, LMPTP block 2, Scp-1 inhibitor -6, DNMT1 confirm 1 and Beacon interf 5.
Cc1ccc(N=Nc2c(N)nn3c(N)c(C#N)c(C)nc23)cc1 was read as GRK2 inh 0, SUMO1 PPI mod -24, STEP inh 12, DNMT1 inh 79*, LMPTP block 9, Scp-1 inhibitor 3, DNMT1 confirm 13 and Beacon interf 5.
Screening COc1ccc(-c2csc(Nc3ccc(S(N)(=O)=O)cc3)n2)cc1OC returned GRK2 inh 0, SUMO1 PPI mod 33, STEP inh -3, DNMT1 inh 63*, LMPTP block 2, Scp-1 inhibitor 10, DNMT1 confirm 4 and Beacon interf 14.
